Measured values reported in PubChem BioAssay.
Active and inactive are the calls of the source.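 How the source made its calls, unless noted: active means viability at or under a set limit in both replicates, limit being median viability minus 3 SD (cut at about 48% in these data, passing the limit was not always enough); inconclusive means at or under the limit in just one replicate; inactive means at or above the limit in both replicates.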

How the values were obtained:
[1] = HUVEC growth inhibition – cell-based, human, primary screen (AID 575;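 active means viability at or below 30% in both replicate assays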;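 further: 100% = median of untreated cell wells with 0.1% DMSO on each plate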); conditions: HUVEC proliferation, CellTiter-Glo luminescence, 72 h; at 10 µM; stronger effect = lower value
In short: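 Timing: 72 h treatment at 37 °C; material: HUVEC primary cells; technique: CellTiter-Glo luminescence measuring cellular ATP; controls: vehicle and MePR control wells; measure: percent of median DMSO-control luminescence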

[2] = H69AR cell proliferation blockers – human, duplicate replicates, primary screen (AID 580); conditions: H69AR lung tumor cells viability, ATP luminescence, 72 h; at 10 µM; stronger effect = lower value;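 further: 100% = mean luminescence of untreated wells and 0% = no signal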
[3] = MRP1 drug-resistance reversers in H69AR cells – cell-based, doxorubicin co-treatment, pilot screen (AID 601;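 active means viability loss from added drug above about 55%, and viability with drug at most 40%, in both replicates, limit read from the data, passing the limit was not always enough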); conditions: CellTiter-Glo, 72 h, at 10 µM; for differential viability (reversal): stronger effect = higher value
[4] = yeast transport mutant growth inhibition pilot in 384-well plates, post-Golgi transport modulator project (AID 636; in the data active means inhibition above about 31%); conditions: absorbance 615 nm, about 18 h, stronger effect = higher value
[5] = growth suppression of yeast trafficking mutant, preliminary HTS, modulators of trafficking downstream of Golgi apparatus project, 1536-format plate, OD 615 nm (AID 637; in the data active means inhibition above about 30%); conditions: yeast transport mutant growth, absorbance 615 nm, 18 h; stronger effect = higher value
[6] = H69AR cells + 2 uM doxorubicin, measured here: viability with 2 uM doxorubicin, stronger effect = lower value
[7] = H69AR cells, compound alone cytotoxicity

SMILES | viability [1] | viability [2] | differential viability (reversal) ([3]; H69AR cells + 2 uM doxorubicin) | viability [3, 6] | viability [3, 7] | inhibition [4] | inhibition [5]
CCOC(=O)CSC1=C(C#N)C(c2ccc(C)cc2)C(C(=O)OC)C(=O)N1 (configuration not stated) | 81.7% (inactive) | 91.1% (inactive) | 1.55% (inactive) | 89.6% | 91.1% | -1.2% (inactive) | -5.56% (inactive)
COc1ccc(NC(=O)CSc2nnc(-c3ccncc3)n2CC2CCCO2)c(OC)c1 (configuration not stated) | 89.2% (inactive) | 104% (inactive) | 5.88% (inactive) | 97.7% | 104% | -6.36% (inactive) | 4.13% (inactive)
N#CC1=C(SCc2ccccc2)NC(=O)C(C#N)C12CCCC2 (configuration not stated) | 72.7% (inactive) | 83.1% (inactive) | -9.75% (inactive) | 92.9% | 83.1% | -5% (inactive) | 1.9% (inactive)
COc1cccc(CN(C(=O)c2cc3ccccc3oc2=O)C2CC2)c1 | 99.1% (inactive) | 102% (inactive) | 5.67% (inactive) | 96.1% | 102% | -0.13% (inactive) | 0% (inactive)
Cc1c(N(C)C)nc2ccccc2c1N | 83.8% (inactive) | 84.4% (inactive) | -5.31% (inactive) | 89.7% | 84.4% | -4% (inactive) | 2.54% (inactive)
CCc1nnc(NC(=O)CSc2nnc(Cc3ccccc3)n2-c2ccc(OC)cc2)s1 | 92.9% (inactive) | 84.6% (inactive) | -6.38% (inactive) | 90.9% | 84.6% | -5.79% (inactive) | -0.63% (inactive)
CS(=O)(=O)N1CCC(C(=O)NCCC2=CCCCC2)CC1 | 99.7% (inactive) | 99.9% (inactive) | 20.4% (inactive) | 79.6% | 99.9% | -5.73% (inactive) | -1.11% (inactive)
CC(C)C(c1nnnn1C1CCCC1)N1CCCc2ccccc21 (configuration not stated) | 80.3% (inactive) | 84.5% (inactive) | -6.77% (inactive) | 91.2% | 84.5% | 1.33% (inactive) | -3.65% (inactive)
Cc1ccc2nsnc2c1S(=O)(=O)N1CCN(Cc2ccc3c(c2)OCO3)CC1 | 91% (inactive) | 91% (inactive) | 1.65% (inactive) | 89.3% | 91% | -3.03% (inactive) | 2.86% (inactive)
COc1cc(C2C3=C(CC(C)(C)CC3=O)Nc3c2c(=O)[nH]c(=O)n3Cc2ccccc2)ccc1O (configuration not stated) | 83.3% (inactive) | 93.7% (inactive) | 4.23% (inactive) | 89.5% | 93.7% | 0.26% (inactive) | 3.33% (inactive)
Cc1cccc(NCc2ccccc2O)c1 | 76.1% (inactive) | 94.6% (inactive) | 5.33% (inactive) | 89.2% | 94.6% | -0.13% (inactive) | -5.87% (inactive)
COC(=O)c1sccc1NC(=O)c1ccncc1 | 115% (inactive) | 86.4% (inactive) | 8.91% (inactive) | 77.5% | 86.4% | -3.95% (inactive) | 5.56% (inactive)
O=C(NC1=NCCS1)c1nc(-c2ccccc2)n(-c2ccccc2)n1 | 70.4% (inactive) | 101% (inactive) | 8.75% (inactive) | 92.1% | 101% | -3.73% (inactive) | 0.63% (inactive)
O=C(O)Cn1nc2ccccc2n1 | 108% (inactive) | 93.9% (inactive) | 3.65% (inactive) | 90.3% | 93.9% | -4% (inactive) | 8.73% (inactive)
Cc1cccc(-n2c(N)c(C(=O)N3CCN(C)CC3)sc2=S)c1 | 101% (inactive) | 92.2% (inactive) | 8.09% (inactive) | 84.2% | 92.2% | -0.39% (inactive) | -7.3% (inactive)
O=C(Nc1ccc(N2CCCC2=O)cc1)c1cccc(F)c1 | 109% (inactive) | 99.9% (inactive) | 21.6% (inactive) | 78.2% | 99.9% | -4.61% (inactive) | 0.95% (inactive)
CCOc1ccc(CNc2ccc3c(c2)ncn3C)cc1 | 106% (inactive) | 93.2% (inactive) | 3.64% (inactive) | 89.5% | 93.2% | -3.73% (inactive) | -6.83% (inactive)
COc1ccc(Cl)cc1Nc1nc(NCCO)nc(N2CCCC2)n1 | 55.1% (inactive) | 89.3% (inactive) | -10.3% (inactive) | 99.6% | 89.3% | -7.57% (inactive) | 8.41% (inactive)
COC(=O)c1c(N)sc(C(=O)N2CCOCC2)c1C | 95.2% (inactive) | 97.7% (inactive) | 6.62% (inactive) | 91% | 97.7% | -0.4% (inactive) | -5.87% (inactive)
NC(=O)c1cc(-c2ccccc2)nc(Oc2ccccc2)n1 | 108% (inactive) | 98.7% (inactive) | 3.71% (inactive) | 95% | 98.7% | -8% (inactive) | -0.63% (inactive)
CNCCC(Oc1ccc(C(F)(F)F)cc1)c1ccccc1 (configuration not stated) | 54.1% (inactive) | 58.5% (inactive) | -6.63% (inactive) | 65.2% | 58.5% | 2.47% (inactive) | -3% (inactive)

SMILES | viability [1] | viability [2] | differential viability (reversal) ([3]; H69AR cells + 2 uM doxorubicin) | viability [3, 6] | viability [3, 7] | inhibition [4] | inhibition [5]
O=C(Oc1ccccc1)c1cccc(COC(=O)c2cnccn2)c1 | 84.9% (inactive) | 103% (inactive) | 14.2% (inactive) | 88.4% | 103% | -6.13% (inactive) | 4.13% (inactive)
Cc1nn(Cc2ccccc2Cl)c(C)c1NC(=O)C1C2CCC(O2)C1C(=O)O (configuration not stated) | 93.8% (inactive) | 90.9% (inactive) | 3.11% (inactive) | 87.8% | 90.9% | -1.97% (inactive) | -7.14% (inactive)
N#Cc1cnc(SCC(=O)c2ccccc2)nc1N | 95.5% (inactive) | 93.1% (inactive) | 16.2% (inactive) | 76.9% | 93.1% | -6.93% (inactive) | 7.3% (inactive)
O=C(Cc1ccc(S(=O)(=O)N2CCCC2)s1)Nc1nc2c(s1)CCCC2 | 66.3% (inactive) | 95.7% (inactive) | 1% (inactive) | 94.7% | 95.7% | -1.17% (inactive) | -6.83% (inactive)
Nc1nc(Nc2cccc3ccccc23)nc(C2CCCC2=O)n1 (configuration not stated) | 89.7% (inactive) | 18% (active) | 0.545% (inactive) | 17.5% | 18% | -4.46% (inactive) | 3.45% (inactive)
Nc1nc(NC(=O)c2cccs2)nn1-c1ccccc1 | 101% (inactive) | 94% (inactive) | 7.31% (inactive) | 86.7% | 94% | -6.45% (inactive) | -4.29% (inactive)
Nc1nc(-c2ccccc2)cc(C(F)(F)F)n1 | 95.4% (inactive) | 103% (inactive) | 8.53% (inactive) | 94.1% | 103% | -3.51% (inactive) | 1.27% (inactive)
CN(c1cccc(NC(=O)COc2ccccc2)c1)S(C)(=O)=O | 108% (inactive) | 96% (inactive) | -3.07% (inactive) | 99% | 96% | 4.47% (inactive) | 0.32% (inactive)
COc1cccc(OC)c1OCCCSc1nc(C)cc(=O)[nH]1 | 107% (inactive) | 91.1% (inactive) | -5.15% (inactive) | 96.2% | 91.1% | -4% (inactive) | -5.56% (inactive)
O=C(Nc1cc(C(F)(F)F)ccc1Cl)c1cc(C2CC2)on1 | 96.4% (inactive) | 91% (inactive) | 3.55% (inactive) | 87.4% | 91% | -3.82% (inactive) | 0.63% (inactive)
COC(=O)CSC1=C(C#N)C(c2ccccc2)CC(=O)N1 (configuration not stated) | 71.7% (inactive) | 23.4% (active) | -48.4% (inactive) | 71.7% | 23.4% | -6% (inactive) | 6.19% (inactive)
Cc1nc(SCC(=O)CC(=O)OC(C)C)c(C#N)c(C)c1C | 99.8% (inactive) | 95% (inactive) | 6.36% (inactive) | 88.7% | 95% | -2.8% (inactive) | 3.33% (inactive)
O=C(CN1C(=O)CCS(=O)(=O)c2ccccc21)NCc1ccc(F)cc1 | 85% (inactive) | 98.4% (inactive) | 3.11% (inactive) | 95.3% | 98.4% | -5.2% (inactive) | -3.81% (inactive)
COC(=O)C1=C(C)N(c2ccc(C(=O)OC)cc2)C(=O)C1 | 86.9% (inactive) | 88.8% (inactive) | 2.86% (inactive) | 86% | 88.8% | -0.39% (inactive) | 1.43% (inactive)
C=CCn1c(Cc2csc(N)n2)nnc1SCC(=O)OCC | 103% (inactive) | 91.9% (inactive) | -4.66% (inactive) | 96.6% | 91.9% | -2.63% (inactive) | -6.67% (inactive)
O=C(CCCNS(=O)(=O)c1ccccc1)NCc1ccco1 | 94.5% (inactive) | 99.3% (inactive) | 6.58% (inactive) | 92.7% | 99.3% | -4.67% (inactive) | 1.9% (inactive)
CC(=O)NC(Cc1ccc(C)cc1)C(=O)NC1CCN(C(=O)c2cnccn2)CC1 (configuration not stated) | 110% (inactive) | 93.3% (inactive) | 2.21% (inactive) | 91.1% | 93.3% | -2.93% (inactive) | 2.22% (inactive)
O=C(CN(c1ccc(F)cc1)S(=O)(=O)c1ccc2c(c1)OCCO2)NCC1CCCO1 (configuration not stated) | 96.5% (inactive) | 100% (inactive) | 13.4% (inactive) | 87.1% | 100% | -3.42% (inactive) | 2.54% (inactive)
CC(C(=O)N1c2ccc(F)cc2CCC1C)N1C(=O)c2ccccc2C1=O (configuration not stated) | 114% (inactive) | 91.3% (inactive) | 11.5% (inactive) | 79.8% | 91.3% | -5.26% (inactive) | 8.73% (inactive)
O=C(Sc1nnnn1C1CCCCC1)c1cccs1 | 102% (inactive) | 98.7% (inactive) | 6.21% (inactive) | 92.5% | 98.7% | -6.53% (inactive) | 3.81% (inactive)
